Screening data deposited in PubChem BioAssay by several laboratories.
LYP act – LYP phosphatase activators, primary screen, biochemical, DiFMUP fluorescence, 2 µM; activation, % at 2 µM; 96,000 tested, 0.11% active; recombinant LYP; 0 = plate median, 100 = signal doubled; Tyrosine-protein phosphatase non-receptor type 22 (Homo sapiens), Q9Y2R2;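 active = activation at 2 µM above a set limit, the mean plus 5 SD, cut at about 37% in these data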
PLK1 kinase inh – human PLK1 kinase inhibitors, primary screen, biochemical, TR-FRET; recombinant PLK1 kinase, TR-FRET peptide phosphorylation; inhibition, % at 10 µM; AID 619, 2007; 97,000 tested, 0.53% active;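 active = inhibition of 50% or more in the single-concentration screen; inactive = inhibition below 50%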;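 note: 0% = DMSO max control and 100% = H-89 dihydrochloride min control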
HIV Rev-RRE inh – HIV-1 Rev-RRE binding inhibitors, primary screen, biochemical, FRET, protein-RNA interaction | 97,000 tested, 0.79% active | inhibition, % at 8 µM | AID 704, 2007 | Rev peptide-RRE RNA binding;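 active = inhibition above the screen-wide mean plus 3 SD, cut at about 35% in these data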;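 note: 0% = median DMSO wells and 100% = median Neomycin B control wells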
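System: Cy5-labelled duplex RRE RNA binding fluorescein-labelled HIV Rev peptide; Signal: fluorescein-to-Cy5 FRET, 480 nm excitation; Also added: labelled Rev peptide; Compound: one concentration, 8 µM nominal; Buffer or medium: HEPES pH 7.5 salt buffer with EDTA; Read-out: % inhibition of FRET ratio versus controls; Schedule: 5 min preincubation and 15 min binding, 25 °C.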
PLK1 PBD inh – Plk1 polo box domain binding inhibitors, primary screen, biochemical, fluorescence polarization. Serine/threonine-protein kinase PLK1 (Homo sapiens), P53350. Plk1 PBD phosphopeptide binding. inhibition, %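 (tested at about 20 µM)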. 97,000 tested, 0.13% active. AID 693, 2007; in the data active = inhibition above about 34%, passing the limit was not always enough
LYP inh 2 – PTPN22 phosphatase inhibitors, primary screen, biochemical, DiFMUP fluorescence, 2 µM; Tyrosine-protein phosphatase non-receptor type 22 (Homo sapiens), Q9Y2R2; recombinant LYP catalytic domain; inhibition, % at 2 µM; 96,000 tested, 0.21% active; AID 640, 2007;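 active = inhibition at 2 µM at or above a set limit, the screen mean plus 3 SD, cut at about 24% in these data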;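 note: 0% = DMSO with enzyme and 100% = enzyme fully blocked by orthovanadate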
EphB4 antag – EphB4-ephrin-B2 interaction antagonists, primary screen, biochemical, TNYL-RAW peptide probe, fluorescence polarization; Ephrin type-B receptor 4 (Homo sapiens), P54760; EphB4 LBD / TNYL-RAW-Alexa532 peptide; inhibition, % at 7 µM; 97,000 tested, 0.15% active;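 active = inhibition above the screen-wide mean inhibition plus 3 SD, cut at about 15% in these data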;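 note: 0% = DMSO wells and 100% = excess unlabeled TNYL-RAW peptide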
Target sequence (P54760 whole entry, looked up, the tested form may be a part): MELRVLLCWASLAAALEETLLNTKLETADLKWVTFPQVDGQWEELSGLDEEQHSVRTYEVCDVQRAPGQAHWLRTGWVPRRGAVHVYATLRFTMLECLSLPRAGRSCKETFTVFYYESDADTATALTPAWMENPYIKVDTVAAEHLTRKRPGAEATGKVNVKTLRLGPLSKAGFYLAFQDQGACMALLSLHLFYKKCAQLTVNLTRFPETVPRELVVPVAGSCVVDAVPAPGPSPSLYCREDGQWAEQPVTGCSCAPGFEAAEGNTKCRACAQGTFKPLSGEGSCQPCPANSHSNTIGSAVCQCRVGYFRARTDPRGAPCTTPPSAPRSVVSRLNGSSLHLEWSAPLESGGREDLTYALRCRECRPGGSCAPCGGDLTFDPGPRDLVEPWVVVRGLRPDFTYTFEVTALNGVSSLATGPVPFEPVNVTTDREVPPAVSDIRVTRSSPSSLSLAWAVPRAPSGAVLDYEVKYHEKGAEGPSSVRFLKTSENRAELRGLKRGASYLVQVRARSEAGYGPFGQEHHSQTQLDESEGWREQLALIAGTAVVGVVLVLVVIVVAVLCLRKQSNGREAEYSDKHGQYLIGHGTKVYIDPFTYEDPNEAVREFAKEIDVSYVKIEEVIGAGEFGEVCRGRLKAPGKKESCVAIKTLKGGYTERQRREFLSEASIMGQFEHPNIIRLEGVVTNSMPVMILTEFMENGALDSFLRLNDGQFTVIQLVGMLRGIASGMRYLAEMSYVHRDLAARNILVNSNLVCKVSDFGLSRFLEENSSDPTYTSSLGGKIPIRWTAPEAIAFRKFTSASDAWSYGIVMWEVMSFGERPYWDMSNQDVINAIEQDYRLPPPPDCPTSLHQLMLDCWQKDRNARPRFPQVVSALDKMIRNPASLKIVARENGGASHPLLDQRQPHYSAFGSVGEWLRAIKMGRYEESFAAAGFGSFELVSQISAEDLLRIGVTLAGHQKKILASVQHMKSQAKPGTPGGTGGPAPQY
Numbers without * were called inactive; . = no result shown; [ ] = dose if it differs, or a comment. A selection: hits, their analogues and other compounds. The true share with any hit is near 1.8%.

SMILES	LYP act	PLK1 kinase inh	HIV Rev-RRE inh	PLK1 PBD inh	LYP inh 2	EphB4 antag
O=c1cnn(-c2ccccc2)c(-c2ccccc2)c1	-8	5	4	-12	6	0
COc1ccc(-n2nnnc2SCC(=O)c2ccc(O)c(O)c2)cc1	-38	2	1	6	35*	-2
CC1CCCC(C)N1CC(C)(C)NS(=O)(=O)c1ccc(Cl)cc1 (stereo not drawn)	-2	-10	-6	3	2	-5
CCOc1ccc(NC(=O)NCCCN2CCCC2)cc1	-5	9	13	27	8	-5
COCCN(C(=O)CSc1nnc(Nc2ccccc2F)s1)c1c(N)n(Cc2ccccc2)c(=O)[nH]c1=O	4	-10	2	-11	-6	13
O=C(Nc1nnc(-c2ccccc2Cl)o1)c1nc2ccccc2s1	26	-23	-2	11	-27	-5
COc1ccc(N2CCN(c3nc(=S)n(-c4ccccc4)c(C)c3C(C)=O)CC2)cc1	-5	-12	40*	-8	3	6
O=C(NC1CCCCC1)c1cccc(Cn2cc(Cl)cn2)c1	-8	-2	4	6	9	0
O=C(Nc1nnc(CCS(=O)(=O)c2ccc(Br)cc2)s1)c1ccc([N+](=O)[O-])cc1	-15	-2	8	-16	18	3
O=C1/C(=C/Nc2ccc3c(c2)OCO3)CCc2ccccc21	-3	2	46*	1	2	-1
Cc1sc(-c2ccncc2)nc1OC(=O)c1ccccc1	-8	13	8	-42	9	4
O=S(=O)(NCc1cccnc1)c1cc(Cl)ccc1Cl	1	-7	5	14	-1	-8
O=C(N/N=C/c1ccncc1)c1cc([N+](=O)[O-])cc([N+](=O)[O-])c1O	-44	8	5	-25	46*	19*
O=C(Nc1ccccc1-c1ccccc1)C1CCCN(c2ncccn2)C1 (stereo not drawn)	0	0	-2	-14	-2	1
Cc1ccc2c(c1)N(C(=O)c1ccco1)C(C)(C)c1ssc(=S)c1-2	-8	-6	2	19	8	-2
CN1CC=C2C(C#N)=C(N)C(C#N)(C#N)[C@H](c3cccc(Cl)c3)C2C1 (stereo partly drawn)	2	2	64*	-30	-5	6
O=C(c1nc2n(n1)C(c1ccc(Cl)cc1)C=C(c1ccccc1)N2)N1CCOCC1 (stereo not drawn)	10	-18	118*[fluorescence artefact?]	-21	-8	-2
O=C(N/N=C/c1ccc(-c2cccc(C(F)(F)F)c2)o1)c1ccccc1Br	8	-4	60*	-19	-5	-8
Cc1ccc2c(CN3CCCc4ccccc43)cc(=O)oc2c1C	-3	-19	57*	-3	0	2
CN(C)c1ccc(/C=N/NC(=O)CN(c2cccc(Cl)c2)S(C)(=O)=O)cc1Br	-12	-13	14	-13	15	-3
Cc1cc(C(=O)N2CCN(Cc3ccccc3)CC2)on1	0	-9	0	0	-3	0
Cn1c(=NC(=O)C2CC2)sc2cccc(F)c21	.	67*	1	28	.	-3
CCN1CC2=C(OC(N)=C(C#N)C2c2cccs2)/C(=C/c2cccs2)C1 (stereo not drawn)	-1	-9	42*	1	0	0
O=C(CSc1nnc2c(n1)[nH]c1ccccc12)Nc1ccc2c(c1)OCO2	5	-8	3	-20	-4	2
O=[N+]([O-])c1cccc(/C=C/c2nc(C=Nc3ccccc3)c(O)o2)c1	5	-8	41*	6	-3	3
SMILES	LYP act	PLK1 kinase inh	HIV Rev-RRE inh	PLK1 PBD inh	LYP inh 2	EphB4 antag
CN1CCN(c2nc(-c3ccncc3)nc3ccccc23)CC1	-11	53*	7	17	8	5
O=C(c1ccccc1)c1ccc2ccccc2n1	-3	-10	2	-21	2	-5
CCC(C)(C)NC(=O)C(OC(=O)c1cc2sccc2n1C)c1ccc(OC)cc1 (stereo not drawn)	-4	2	1	19	2	-4
O=C1c2ccccc2C(=O)N1CCc1ccccn1	-14	-9	6	-28	13	3
Cc1ccc(N2CCN(/N=C/c3sccc3C)CC2)cc1	6	-15	1	6	-2	-2
CC1C/C(=C/c2cccn2C)C(=O)/C(=C/c2cccn2C)C1 (stereo not drawn)	-11	-12	136*[fluorescence artefact?]	-210	11	0
CCOc1ccc(-c2csc(N)c2C(=O)OC)cc1	-29	-4	0	15	30*	-1
O=C(Cc1ccccc1)Nc1ccc(N2CCN(Cc3ccccc3F)CC2)cc1	4	-47	1	12	-2	-3
Cn1c(SCC(=O)c2ccc3c(c2)OCCO3)nnc1C1CC1	3	61*	0	3	-6	-8
CC(C)c1nc(SCc2c(F)cccc2Cl)c2c(=O)n(C)c(=O)n(C)c2n1	-5	-5	8	-8	2	-8
COc1ccc(S(=O)(=O)Cc2ccc(C(=O)N3CCN(c4ccccn4)CC3)o2)cc1	.	66*	4	-15	.	0
CC1CCCCN1CCNC(=O)c1cnn2ccccc12 (stereo not drawn)	.	69*	5	-4	.	-2
COC(=O)CSC1=C(C#N)C(c2ccc(C)cc2)C2=C(CCCC2=O)N1 (stereo not drawn)	-7	-10	0	-16	6	16*
N#C/C(=C/c1ccc(N2CCCC2)c([N+](=O)[O-])c1)c1nc2ccccc2[nH]1	-7	-6	45*	-40	12	-1
Cc1ccc(C(=O)c2coc3ccc(O)c(CN4CCN(C)CC4)c23)cc1	-5	-5	7	0	3	1
C=CCNS(=O)(=O)c1ccc(OCC(=O)OC)cc1	2	-5	4	-11	1	4
Cc1ccc(O)c(C(=O)c2cc(C#N)c(=O)n(-c3c(C)n(C)n(-c4ccccc4)c3=O)c2)c1	8	-4	79*	-133	-6	2
Cc1cc(OC(C)C(=O)N/N=C/CC(C)c2ccccc2)ccc1Cl (stereo not drawn)	-11	-14	15	-12	11	0
CCN1CC=C2C(C1)C(c1ccc(Cl)s1)C(C#N)=C(N)C2(C#N)C#N (stereo not drawn)	2	9	87*[fluorescence artefact?]	-37	-5	0
O=C(NCC(c1cccnc1)N1CCN(c2ccc(F)cc2)CC1)c1ccc(F)cc1 (stereo not drawn)	-4	17	4	12	8	3
Cc1ccc(-n2nc3c4c(cccc4c2=O)-c2ccccc2-3)cc1	-28	-5	7	17	32*	-5
Cc1cc(NC(=O)c2nn3cccnc3c2Cl)no1	7	0	-1	-19	-4	4
COc1ccc(NC(C)=O)cc1NC(C)C(=O)Nc1cccc2ccccc12 (stereo not drawn)	-6	-10	-2	-25	5	-2
